Source: PubChem BioAssay (several laboratories)
GASC-1 inh: blocks human GASC-1 demethylase activity. GST-JMJD2C(1-420) H3K9me3 demethylation, DELFIA europium. Q9H3R0. inhibition, % at 2.35 µM. AID 2099. actives 0.069% (n = 330,000);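 active = more than half of a compound's replicate wells show inhibition beyond 50%, single wells judged on their own value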;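 also: signal counts dimethyl H3K9 product captured on neutravidin plate; 0% = median of DMSO wells and 100% = 0.3 times that DMSO median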
Apaf1 inhib: inhibitors of human Apaf-1 apoptosome | actives 0.71% (n = 330,000) | reconstituted apoptosome caspase-3 activity, DEVD-Rh110 fluorescence | O14727 | inhibition, % at 20 µM | AID 489030; active = inhibition of at least 40% at 20 µM;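 also: plate controls were DMSO wells for no effect and DEVD-CHO caspase inhibitor wells for full effect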
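Material: reconstituted apoptosome with Apaf-1, cytochrome c, caspase-9, procaspase-3, dATP. Technique: Rh110 fluorescence intensity. Buffer or medium: pH 7.5 Hepes buffer with CHAPS, BSA, DTT. Times: 30 min plus 50 min, RT.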
TDP2 absorb: blocks human TDP2 phosphodiesterase activity; recombinant TDP2, T5PNP hydrolysis, p-nitrophenol absorbance 415 nm; inhibition, % at 12.8 µM; actives 0.34% (n = 370,000);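 active = inhibition above the mean of all tested compounds plus 3 SD, set per campaign, cut at about 25% in these data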;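 also: 0% = DMSO with enzyme and 100% = buffer with substrate but no TDP2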
Target sequence (O95551 whole entry, looked up): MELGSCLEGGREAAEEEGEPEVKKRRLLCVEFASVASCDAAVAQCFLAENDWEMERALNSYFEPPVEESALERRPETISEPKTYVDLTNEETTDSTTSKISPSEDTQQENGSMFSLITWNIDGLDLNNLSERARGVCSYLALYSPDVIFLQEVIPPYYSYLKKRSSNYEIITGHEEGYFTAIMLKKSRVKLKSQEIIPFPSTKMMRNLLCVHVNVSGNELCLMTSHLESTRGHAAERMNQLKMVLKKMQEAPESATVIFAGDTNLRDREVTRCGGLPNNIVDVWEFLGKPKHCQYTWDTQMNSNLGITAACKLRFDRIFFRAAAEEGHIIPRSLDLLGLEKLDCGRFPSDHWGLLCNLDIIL
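test system = human TDP2 enzyme | input = TDP2 enzyme at 120 nM final | medium = 50 mM Tris-HCl pH 7.5 with Mg2+, KCl, DTT, BSA | also added = T5PNP substrate, 5 mM | times = 2 h at 37 °C | technique = epi absorbance | benchmarks = high control without enzyme, low control DMSO plus TDP2 | replication = each compound tested once, singlicate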
PAD4 FP inh: inhibitors of human PAD4 | recombinant PAD4, RCA probe fluorescence polarization | inhibition, % at 6.36 µM | actives 0.41% (n = 330,000);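 active = percent inhibition above a cutoff equal to the mean of all tested compounds plus 3 SD, cut at about 15% in these data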;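 also: 0% = PAD4 with RCA probe and DMSO and 100% = probe without PAD4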
UBC9 SUMO inh: blocks human SUMOylation mediated by UBC9. inhibition, % at 35 µM. HTRF SUMOylation assay, SAE1/SAE2 + UBC9, in vitro. actives 0.36% (n = 290,000). AID 2006. P63279; in the data active = inhibition above about 50%, passing the limit was not always enough
Target sequence (P63279 whole entry, looked up): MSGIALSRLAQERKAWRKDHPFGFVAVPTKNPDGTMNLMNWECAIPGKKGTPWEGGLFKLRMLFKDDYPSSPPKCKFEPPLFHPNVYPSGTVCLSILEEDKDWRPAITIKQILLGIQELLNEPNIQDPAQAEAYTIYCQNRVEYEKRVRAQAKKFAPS
GSTO1 inh: counter-screen for RBBP9 inhibitors: inhibitors of human GSTO1 | recombinant GSTO1, activity-based probe fluorescence polarization | inhibition, % at 5.96 µM | P78417 | actives 1.1% (n = 300,000);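 active = inhibition above the campaign mean inhibition plus 3 SD, cut at about 35% in these data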;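 also: 0% = GSTO1-1 with DMSO and 100% = wells lacking GSTO1-1 enzyme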
Target sequence (P78417 whole entry, looked up): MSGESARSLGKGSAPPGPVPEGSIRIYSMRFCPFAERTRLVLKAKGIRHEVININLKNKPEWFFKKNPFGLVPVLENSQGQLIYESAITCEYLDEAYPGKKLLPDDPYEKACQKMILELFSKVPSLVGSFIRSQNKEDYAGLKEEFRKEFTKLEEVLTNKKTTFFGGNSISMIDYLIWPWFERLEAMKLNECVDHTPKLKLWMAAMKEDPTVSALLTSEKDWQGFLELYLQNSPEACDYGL
Apaf-1 inh conf2: Apaf-1 inhibition, single-dose confirmed | shares compounds with Apaf1 inhib | inhibition, % at 20 µM | AID 504614 | actives 25% (n = 1,800) | reconstituted apoptosome, caspase-3 DEVD-Rh110 fluorescence;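 active = mean inhibition of at least 40% at 20 µM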;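 also: plate controls were DMSO wells for no effect and DEVD-CHO caspase inhibitor control wells for full effect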
Rh110 interf inh: Rh110 signal interference in Apaf-1 inhibitor counter-screen; shares compounds with Apaf1 inhib; Rh110 fluorescence interference, quenched caspase reaction; activation (fluorescence interference), % at 20 µM; 1,800 tested, under 10 active; AID 504615;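 active = signal rise of 40% or more at 20 µM, treated as a fluorescence artifact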
Fluor interf inh: Apaf-1 inhibitor counter-screen fluorescence artifact. shares compounds with Apaf1 inhib. fluorescence interference counterscreen, Apaf-1 assay format. IC50, µM. 460 tested, under 10 active. AID 588538; call rule not given here
TDP2 confirm: confirmation of human TDP2 inhibitors | recombinant human TDP2, absorbance read-out | inhibition, % at 12.8 µM | actives 22% (n = 1,100) | shares compounds with TDP2 absorb; in the data active = inhibition above about 25%;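 also: 0% = vehicle with enzyme and 100% = no enzyme buffer only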
* hit, by the source's call; nt = no result given. Sampled rows, rich in hits. Any-hit rate of the full collection: about 1.6%.

SMILES | GASC-1 inh | Apaf1 inhib | TDP2 absorb | PAD4 FP inh | UBC9 SUMO inh | GSTO1 inh | Apaf-1 inh conf2 | Rh110 interf inh | others
COc1cc(CCN)c(OC)cc1C | nt | nt | 9 | nt | nt | nt | nt | nt
O=[N+]([O-])c1ccccc1CNCCc1c[nH]c2ccccc12 | 19 | 3 | 25* | -2 | 3 | 5 | nt | nt | TDP2 confirm=6
C[C@H]1CN([C@@H](C)CO)C(=O)CCCn2cc(nn2)CO[C@@H]1CN(C)C(=O)Oc1cccc2ccccc12 | nt | nt | 3 | nt | nt | nt | nt | nt
COC(=O)C1=C(c2cccc(OCc3ccccc3)c2)C[C@@H]2CC[C@H]1N2C(=O)NC1CCN(Cc2ccccc2)CC1 | nt | 48* | 5 | -1 | nt | nt | 11 | 4
CC[C@]12CCN(CC3(O)CC3)[C@H](Cc3ccc(O)cc31)C2(C)C | nt | nt | -3 | nt | nt | nt | nt | nt
O=c1c2ccccc2nc(/C=C/c2ccccc2)n1-c1ccc(O)cc1 | 3 | 17 | -11 | 1 | 6 | -12 | nt | nt
O=[N+]([O-])c1ccc(NCCCN2CCOCC2)c2ncccc12 | -18 | 40* | 7 | 2 | 15 | -4 | 6 | 2
Cc1cc(N2CCNC[C@@H]2C)ccc1N1CCN[C@@H](C)C1 | nt | nt | 10 | nt | nt | nt | nt | nt
Ic1ccccc1CN[C@@H]1C2CCN(CC2)[C@@H]1C(c1ccccc1)c1ccccc1 | nt | 50* | 2 | 5 | nt | 4 | 13 | 5
O=P(C(Cl)Cl)(N1CCOCC1)N1CCOCC1 | -8 | 5 | 30* | -4 | 7 | 8 | nt | nt | TDP2 confirm=4
COCCCn1c(N)c(C(=O)Nc2sc3c(c2C(=O)OC)CCCC3)c2nc3ccccc3nc21 | -23 | 90* | 35* | -7 | 33 | 3 | 26 | 10 | TDP2 confirm=4
Cc1ccccc1O | nt | -5 | -8 | -4 | nt | nt | nt | nt
COCCCn1c(N)c(C(=O)OC(C)COC)c2nc3ccccc3nc21 (configuration not stated) | 8 | 74* | 3 | -9 | 37 | 12 | 8 | 9
CC(C)(C)Cc1nnc(NC(=O)COc2ccc(Cl)cc2Cl)o1 | nt | nt | 5 | nt | nt | nt | nt | nt
Clc1ccccc1CNCCc1c[nH]c2ccccc12 | nt | nt | 2 | nt | nt | nt | nt | nt
COc1ccc2nc(-c3ccc(CN4CCC(n5c(=O)[nH]c6cc(Cl)ccc65)CC4)cc3)c(-c3ccccc3)nc2c1 | nt | nt | 5 | nt | nt | nt | nt | nt
Cc1ccc2nc(-c3ccc(CN4CCC(n5c(=O)[nH]c6cc(Cl)ccc65)CC4)cc3)c(-c3ccccc3)nc2c1 | nt | nt | 2 | nt | nt | nt | nt | nt
COC(=O)C1=C(c2ccc(Cl)c(C(F)(F)F)c2)C[C@@H]2CC[C@H]1N2C(=O)NCCOc1ccc(OC)cc1 | -5 | 40* | nt | 1 | nt | nt | 19 | 5
CC(=O)NCC1=C(c2ccc(S(C)(=O)=O)cc2)C[C@@H]2CC[C@H]1N2CCOc1ccccc1 | nt | nt | 5 | nt | nt | nt | nt | nt
CCCCCCCCCCCCCCCC[N+](C)(C)C | 1 | 85* | 3 | 5 | nt | 6 | 46* | 15 | Fluor interf inh=>100
C=CCn1c(O)c(C(CC)=Nc2ccc3c(c2)CCC3)c(=O)[nH]c1=O | 12 | 8 | 3 | 4 | 9 | 4 | nt | nt
CN1C(=O)NC(=O)/C(=C/c2ccc([N+](=O)[O-])s2)C1=O | 13 | 15 | 25* | -2 | 46 | 33 | nt | nt | TDP2 confirm=21
NCCNc1ccc([N+](=O)[O-])c2cccnc12 | 9 | 9 | -3 | -11 | -1 | 13 | nt | nt
COc1cc2c3c(c1OC)Oc1ccc(cc1)C[C@H]1c4c(cc(OC)c(OC)c4Oc4ccc(cc4)C[C@@H]3N(C)CC2)CCN1C | nt | 45* | -8 | -7 | nt | nt | 15 | -2
NCCc1ccc(OCc2ccccc2)c(OCc2ccccc2)c1 | -8 | 46* | -9 | -3 | nt | nt | 2 | 1
SMILES | GASC-1 inh | Apaf1 inhib | TDP2 absorb | PAD4 FP inh | UBC9 SUMO inh | GSTO1 inh | Apaf-1 inh conf2 | Rh110 interf inh | others
Cc1cc(N2CCNC[C@H]2C)ccc1N1CC[C@@H](O)C1 | nt | nt | 3 | nt | nt | nt | nt | nt
O=C(NC1CN2CCC1CC2)c1cc(-c2ccc(Cl)cc2)nc2ccccc12 (configuration not stated) | nt | nt | 4 | nt | nt | nt | nt | nt
O=[N+]([O-])c1ccc(NCc2ccc(Cl)cc2)c2ccncc12 | 3 | 79* | 3 | -16 | 16 | 3 | 12 | -3
COCCCn1c(N)c(C(=O)Nc2ccccc2)c2nc3ccccc3nc21 | -13 | 51* | 9 | 0 | 96 | 6 | 25 | 9
CCN1CCN(c2ccc(N)cc2)CC1 | -1 | 14 | 32* | -5 | -3 | -2 | nt | nt | TDP2 confirm=6
O=C1NC(=O)C(=CCc2ccccc2)C(=O)N1 | nt | nt | 5 | nt | nt | nt | nt | nt
O=c1[nH]c2cc(Cl)ccc2n1C1CCN(Cc2ccc(-c3nc4ccccc4nc3-c3ccccc3)cc2)CC1 | nt | nt | 1 | nt | nt | nt | nt | nt
COc1cc2c3cc1Oc1c(OC)c(OC)cc4c1[C@H](Cc1ccc(cc1)Oc1cc(ccc1O)C[C@H]3N(C)CC2)N(C)CC4 | 0 | 8 | -8 | 1 | nt | nt | nt | nt
O=[N+]([O-])c1ccc(N2CCCNCC2)c2ncccc12 | 0 | 45* | 0 | 2 | 10 | 7 | 18 | 13
COC(=O)C1=C(c2ccc(F)cc2OCc2ccccc2)C[C@@H]2CC[C@H]1N2C(=O)NC1CCN(Cc2ccccc2)CC1 | -11 | 53* | 6 | 4 | nt | nt | 9 | -4
C[C@@H]1CNCCN1c1ccc(N2CC[C@H](O)C2)c(C#N)c1 | nt | nt | 1 | nt | nt | nt | nt | nt
O=S(=O)(c1ccc2ccccc2c1)N1Cc2cc(Br)ccc2-n2nncc2C1 | nt | nt | 0 | nt | nt | nt | nt | nt
CCC(C)NC(=O)c1c(N)n(CCCOC)c2nc3ccccc3nc12 (configuration not stated) | 10 | 91* | 67* | -5 | 101 | 61* | 59* | 9 | Fluor interf inh=>100;TDP2 confirm=17
Cc1c2ccncc2c(C)c2c1[nH]c1ccccc12 | -5 | 67* | nt | -2 | -6 | 10 | 37 | 12
O=S1(=O)N(CCN2CC=C(c3c[nH]c4cc(F)ccc34)CC2)c2cccc3c2N1CCC3 | nt | 51* | 9 | -15 | nt | -2 | 15 | -4
CCCCn1c(NC(=O)c2ccc(Br)o2)c(C(=O)OCC)c2nc3ccccc3nc21 | -7 | 79* | 65* | 72* | 100* | 90* | nt | nt | TDP2 confirm=73*
C[C@@H]1CNCCN1c1ccc(N2CC[C@@H](O)C2)c(C#N)c1 | nt | nt | -8 | nt | nt | nt | nt | nt
